Experimental findings from ChEMBL document CHEMBL4257495, “Crystallomycin revisited after 60 years: aspartocins B and C” (2018) are described below.

Experiment [1] has as its system Staphylococcus aureus. Briefly: Antibacterial activity against methicillin-resistant Staphylococcus aureus 17 by broth microdilution method. The class given is functional. The method, boiled down: (§1)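 MIC by broth microdilution following CLSI guidelines, run in medium without added Ca2+ and with Ca2+ ions supplemented (level not given). Reference strains came from the Tarasevich State Research Institution collection of pathogenic microorganisms. Clinical MRSA/MRSE isolates came from the Russia Research Institute for Antibiotics Culture Collection.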

The subject of experiment [2] is Staphylococcus aureus. Briefly: Antibacterial activity against methicillin-resistant Staphylococcus aureus 20450 by broth microdilution method. The class given is functional. The method, boiled down: as §1
In experiment [3] the test system is Staphylococcus epidermidis. Briefly: Antibacterial activity against methicillin-resistant Staphylococcus epidermidis C2001 by broth microdilution method. The class given is functional. Summed up: as §1
Experiment [4] deals with Staphylococcus aureus. Briefly: Antibacterial activity against methicillin-resistant Staphylococcus aureus 86 by broth microdilution method. The class given is functional. The method, boiled down:
as §1

The test system of experiment [5] is Staphylococcus aureus. Briefly: Antibacterial activity against methicillin-resistant Staphylococcus aureus 71001 by broth microdilution method. The class given is functional. The method, boiled down: as §1
For experiment [6], the system named is Staphylococcus aureus. Briefly: Antibacterial activity against methicillin-resistant Staphylococcus aureus 88 by broth microdilution method. The class given is functional. The method, boiled down:
as §1

Experiment [7] relates to Enterococcus faecalis. Briefly: Antibacterial activity against Enterococcus faecalis ATCC 29212 by broth microdilution method. The class given is functional. The method, boiled down:
as §1

Experiment [8] deals with Staphylococcus epidermidis. Briefly: Antibacterial activity against methicillin-resistant Staphylococcus epidermidis 004-T1 by broth microdilution method. The class given is functional. Summed up: as §1
The subject of experiment [9] is Enterococcus gallinarum. Briefly: Antibacterial activity against Enterococcus gallinarum VP4147 by broth microdilution method. The class given is functional.
Experiment [10] has as its system Staphylococcus epidermidis. Briefly: Antibacterial activity against methicillin-resistant Staphylococcus epidermidis 20459 by broth microdilution method. The class given is functional. The method, boiled down: as §1
Experiment [11] deals with Staphylococcus aureus. Briefly: Antibacterial activity against Staphylococcus aureus ATCC 29213 by broth microdilution method. The class given is functional. The method, boiled down:
as §1

Experiment [12] concerns Staphylococcus aureus. Briefly: Antibacterial activity against Staphylococcus aureus ATCC 29213 in presence of Ca2+ by broth microdilution method. The class given is functional. Summed up: as §1
The subject of experiment [13] is Staphylococcus aureus. Briefly: Antibacterial activity against methicillin-resistant Staphylococcus aureus 17 in presence of Ca2+ by broth microdilution method. The class given is functional. The method, boiled down: as §1
Experiment [14] deals with Candida albicans. Briefly: Antifungal activity against Candida albicans ATCC 14053. The class given is functional, organism-based.
In experiment [15] the test system is Staphylococcus epidermidis. Briefly: Ratio of MIC for methicillin-resistant Staphylococcus epidermidis C2001 in absence of Ca2+ to MIC for methicillin-resistant Staphylococcus epidermidis C2001 in presence of Ca2+. The class given is functional.
Experiment [16] relates to Escherichia coli. Briefly: Antibacterial activity against Escherichia coli ATCC 25922. The class given is functional, organism-based. Summed up:
as §1

The subject of experiment [17] is Staphylococcus epidermidis. Briefly: Antibacterial activity against methicillin-resistant Staphylococcus epidermidis 004-T1 in presence of Ca2+ by broth microdilution method. The class given is functional. Summed up: as §1
For experiment [18], the system named is Enterococcus faecalis. Briefly: Antibacterial activity against Enterococcus faecalis ATCC 29212 in presence of Ca2+ by broth microdilution method. The class given is functional.
Experiment [19] deals with Staphylococcus epidermidis. Briefly: Ratio of MIC for methicillin-resistant Staphylococcus epidermidis 004-T1 in absence of Ca2+ to MIC for methicillin-resistant Staphylococcus epidermidis 004-T1 in presence of Ca2+. The class given is functional.
For experiment [20], the system named is Aspergillus niger. Briefly: Antifungal activity against Aspergillus niger ATCC 16404. The class given is functional, organism-based.
Experiment [21] concerns Staphylococcus epidermidis. Briefly: Antibacterial activity against methicillin-resistant Staphylococcus epidermidis 20459 in presence of Ca2+ by broth microdilution method. The class given is functional. Summed up: as §1
The test system of experiment [22] is Staphylococcus aureus. Briefly: Ratio of MIC for Staphylococcus aureus ATCC 29213 in absence of Ca2+ to MIC for Staphylococcus aureus ATCC 29213 in presence of Ca2+. The class given is functional.
Experiment [23] relates to Staphylococcus epidermidis. Briefly: Antibacterial activity against methicillin-resistant Staphylococcus epidermidis C2001 in presence of Ca2+ by broth microdilution method. The class given is functional. Summed up: as §1
Experiment [24] has as its system Staphylococcus aureus. Briefly: Antibacterial activity against methicillin-resistant Staphylococcus aureus 86 in presence of Ca2+ by broth microdilution method. The class given is functional. The method, boiled down: as §1
Experiment [25] deals with Enterococcus gallinarum. Briefly: Antibacterial activity against Enterococcus gallinarum VP4147 in presence of Ca2+ by broth microdilution method. The class given is functional.
Experiment [26] concerns Staphylococcus aureus. Briefly: Antibacterial activity against methicillin-resistant Staphylococcus aureus 20450 in presence of Ca2+ by broth microdilution method. The class given is functional. Summed up: as §1
Experiment [27] concerns Staphylococcus aureus. Briefly: Antibacterial activity against methicillin-resistant Staphylococcus aureus 88 in presence of Ca2+ by broth microdilution method. The class given is functional. The method, boiled down: as §1
Experiment [28] relates to Staphylococcus aureus. Briefly: Antibacterial activity against methicillin-resistant Staphylococcus aureus 71001 in presence of Ca2+ by broth microdilution method. The class given is functional. The method, boiled down: as §1
The subject of experiment [29] is Enterococcus faecalis. Briefly: Ratio of MIC for Enterococcus faecalis ATCC 29212 in absence of Ca2+ to MIC for Enterococcus faecalis ATCC 29212 in presence of Ca2+. The class given is functional.
Experiment [30] deals with Enterococcus gallinarum. Briefly: Ratio of MIC for Enterococcus gallinarum VP4147 in absence of Ca2+ to MIC for Enterococcus gallinarum VP4147 in presence of Ca2+. The class given is functional.

Values after ≈ are worked out from the molar mass of the structure shown. Active and inactive are the calls of the source. The calls are words filed in the database; no cut-off is given here.

As to `CCCCCCCCCC(=O)N[C@@H](Cc1c[nH]c2ccccc12)C(=O)N[C@@H](CC(N)=O)C(=O)N[C@@H](CC(=O)O)C(=O)N[C@@H]1C(=O)NCC(=O)N[C@@H](CCCN)C(=O)N[C@@H](CC(=O)O)C(=O)N[C@H](C)C(=O)N[C@@H](CC(=O)O)C(=O)NCC(=O)N[C@H](CO)C(=O)N[C@@H]([C@H](C)CC(=O)O)C(=O)N[C@@H](CC(=O)c2ccccc2N)C(=O)O[C@@H]1C` [DAPTOMYCIN], the minimal inhibitory concentration (MIC) in experiment [1] is 2 µg/mL (≈ 1.23 µM); in [2], 1 µg/mL (≈ 0.617 µM); in experiment [3] it was 1 µg/mL (≈ 0.617 µM); in experiment [4] it was 1 µg/mL (≈ 0.617 µM); in experiment [5], 0.5 to 1 µg/mL (≈ 0.309 to 0.617 µM); in experiment [6], 0.5 to 1 µg/mL (≈ 0.309 to 0.617 µM). For the same compound, the MIC in experiment [7] is 4 µg/mL (≈ 2.47 µM); in experiment [8], 1 µg/mL (≈ 0.617 µM); in experiment [9] it was 8 µg/mL (≈ 4.94 µM); in experiment [10], 1 µg/mL (≈ 0.617 µM); in [11], 0.5 µg/mL (≈ 0.309 µM).

In the case of `CC(C)CCCCCCC/C=C/CC(=O)N[C@@H](CC(=O)O)C(=O)N[C@@H]1C(=O)N2CCCC[C@@H]2C(=O)N[C@@H]([C@H](C)C(=O)O)C(=O)N[C@@H](CC(=O)O)C(=O)NCC(=O)N[C@@H](CC(=O)O)C(=O)NCC(=O)N[C@H](C(C)N)C(=O)N[C@@H](C(C)C)C(=O)N2CCC[C@H]2C(=O)N[C@@H]1C` (some centres undefined), the minimum inhibitory concentration (MIC) in experiment [12] was found to be 4 µg/mL; in [13], 4 µg/mL; in experiment [17], 4 µg/mL; in experiment [18], 8 µg/mL; in [2], 16 µg/mL (≈ 12.3 µM); in experiment [3], 16 µg/mL (≈ 12.3 µM). Besides, the minimal inhibitory concentration (MIC) in experiment [4] was 16 µg/mL (≈ 12.3 µM); in experiment [21] it was 4 µg/mL; in experiment [5], 16 µg/mL (≈ 12.3 µM); in [6], 16 µg/mL (≈ 12.3 µM); in experiment [23], 4 µg/mL; in [24], 4 µg/mL. For the same compound, the minimum inhibitory concentration (MIC) in experiment [25] is 4 to 8 µg/mL; in [26] it was 2 µg/mL; in experiment [8], 32 µg/mL (≈ 24.5 µM); in experiment [11], 16 µg/mL (≈ 12.3 µM); in [27], 4 µg/mL; in experiment [28] it was 4 µg/mL. In addition, the result in experiment [14], in [16] and in experiment [20] was inactive. In addition, the Ratio in [15], in experiment [19] and in experiment [22] was 2 - 8 throughout.

Turning to `CCC(C)CCCCCCC/C=C\CC(=O)N[C@@H](CC(=O)O)C(=O)N[C@@H]1C(=O)N2CCCC[C@@H]2C(=O)N[C@@H]([C@H](C)C(=O)O)C(=O)N[C@@H](CC(=O)O)C(=O)NCC(=O)N[C@@H](CC(=O)O)C(=O)NCC(=O)N[C@H](C(C)N)C(=O)N[C@@H](C(C)C)C(=O)N2CCC[C@H]2C(=O)N[C@@H]1C` (some centres undefined), the minimal inhibitory concentration (MIC) in [12] came out at 2 µg/mL; in [13], 4 µg/mL; in [1], 8 µg/mL (≈ 6.07 µM); in experiment [17], 4 µg/mL; in experiment [18], 8 µg/mL; in experiment [2], 8 µg/mL (≈ 6.07 µM). In addition, the MIC in experiment [3] is 4 to 8 µg/mL (≈ 3.03 to 6.07 µM); in experiment [4], 8 µg/mL (≈ 6.07 µM); in experiment [21] it was 4 µg/mL; in experiment [5], 8 µg/mL (≈ 6.07 µM); in experiment [6] it was 8 µg/mL (≈ 6.07 µM); in experiment [23] it was 2 µg/mL. Further, the MIC in experiment [24] was 2 µg/mL; in [25] it was 4 to 8 µg/mL; in experiment [26] it was 1 to 2 µg/mL; in experiment [7] it was 16 µg/mL (≈ 12.1 µM); in experiment [8] it was 16 µg/mL (≈ 12.1 µM); in experiment [9], 16 µg/mL (≈ 12.1 µM). For the same compound, the MIC in experiment [11] is 4 to 8 µg/mL (≈ 3.03 to 6.07 µM); in experiment [27], 2 µg/mL; in [28], 2 µg/mL. Also, the result in [14], in [16] and in [20] was inactive. The Ratio in experiment [15], in experiment [19], in [29], in experiment [30] and in experiment [22] was 2 - 8 in each case.
